The record followed here is ChEMBL document CHEMBL1133909, “Piperazine-based CCR5 antagonists as HIV-1 inhibitors. I: 2(S)-methyl piperazine as a key pharmacophore element” (Bioorg Med Chem Lett, 2001).

The target of experiment [1] is T1, Muscarinic acetylcholine receptor M2 (Homo sapiens, UniProt P08172).
T1 sequence (P08172 whole entry): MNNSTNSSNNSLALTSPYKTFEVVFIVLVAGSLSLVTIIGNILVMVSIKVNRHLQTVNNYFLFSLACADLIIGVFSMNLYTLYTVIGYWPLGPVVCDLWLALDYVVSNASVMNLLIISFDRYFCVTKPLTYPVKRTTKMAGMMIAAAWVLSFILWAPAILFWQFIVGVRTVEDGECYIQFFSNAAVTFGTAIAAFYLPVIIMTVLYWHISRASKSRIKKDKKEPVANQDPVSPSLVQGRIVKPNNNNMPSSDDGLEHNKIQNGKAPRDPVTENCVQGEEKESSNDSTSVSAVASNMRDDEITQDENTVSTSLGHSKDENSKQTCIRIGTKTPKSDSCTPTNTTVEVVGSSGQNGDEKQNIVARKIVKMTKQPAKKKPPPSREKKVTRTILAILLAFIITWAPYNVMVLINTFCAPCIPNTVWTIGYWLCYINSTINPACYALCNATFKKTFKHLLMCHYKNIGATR
As to the kind of experiment: Affinity for Muscarinic acetylcholine receptor M2.

The target in experiment [2] is T2, C-C chemokine receptor type 5 (Homo sapiens, UniProt P51681). Kind of experiment: Inhibition of [125I]-labeled RANTES binding to C-C chemokine receptor type 5. In short, it runs like this:
(§1)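 Membranes from CHO cells expressing CCR5 incubated 1 h with 125I-RANTES, with or without compound. Counts averaged. IC50 taken as the amount inhibiting 50% of total 125I-RANTES binding. Ki derived from the binding data. Standard error 10%; assay-to-assay variability 2–3 fold.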

Experiment [3] deals with T2, C-C chemokine receptor type 5. Kind of experiment: Ability to inhibit [125I]-labeled RANTES binding to C-C chemokine receptor type 5. The gist of the method:
as §1

Experiment [4] shares this target. As to the kind of experiment: Ability to inhibit [125I]-labeled RANTES binding to C-C chemokine receptor type 5 expressed in membrane preparation of CHO cells. The class given is cell membranes. In short, it runs like this: as §1
Experiment [5] can be described thus: Antiviral activity was measured as inhibition of the growth of primary HIV-1 isolate (US-1) in human peripheral blood mononuclear cells. The class given is functional.

Structures are written as SMILES.

T2 sequence (P51681 whole entry): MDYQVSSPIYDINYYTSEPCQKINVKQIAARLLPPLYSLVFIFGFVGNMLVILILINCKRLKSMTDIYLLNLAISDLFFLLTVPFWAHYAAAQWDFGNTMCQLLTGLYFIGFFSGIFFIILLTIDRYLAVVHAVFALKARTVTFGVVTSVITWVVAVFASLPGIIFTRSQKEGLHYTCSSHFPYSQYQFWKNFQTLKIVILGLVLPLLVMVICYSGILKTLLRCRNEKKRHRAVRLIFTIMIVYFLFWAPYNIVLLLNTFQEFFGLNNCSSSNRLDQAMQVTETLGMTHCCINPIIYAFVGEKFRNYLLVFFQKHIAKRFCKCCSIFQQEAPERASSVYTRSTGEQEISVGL

Usually Ki stands for the dissociation constant of the complex between target and ligand, obtained from inhibition or displacement. A low value points to tighter binding. Turning to `Cc1cccc(C)c1C(=O)N1CCC(N2CCN(Cc3ccc(S(=O)(=O)c4ccc5c(c4)OCO5)cc3)[C@@H](C)C2)CC1`, the Ki in experiment [1] is more than 40 nM; in experiment [2], 74 nM.

`Cc1cccc(C)c1C(=O)N1CCC(N2CCN([C@@H](C)c3ccc(Cc4cccc(Cl)c4)cc3)[C@@H](C)C2)CC1`: the figures for the Ki in experiment [1] and in experiment [2] were more than 1400 nM and 45 nM, respectively.

Regarding `C[C@H]1CN(C2CCN(C(=O)c3c(N)cccc3Cl)CC2)CCN1[C@@H](C)c1ccc(S(=O)(=O)c2ccc3c(c2)OCO3)cc1`, the Ki in experiment [1] was determined as 100 nM; in experiment [2], 32 nM.

As a reminder, the IC50 is the concentration that inhibits the measured activity by half. On to `Cc1ccccc1C(=O)N1CCC(N2CCN([C@@H](C)c3ccc(Cc4ccc5c(c4)OCO5)cc3)[C@@H](C)C2)CC1`, for which the IC50 in experiment [3] was determined as 90 nM. In experiment [1], this compound gave a Ki of 35 nM.

For the compound `Cc1cccc(C)c1C(=O)N1CCC(N2CCN([C@@H](C)c3ccc(S(=O)(=O)c4ccc5c(c4)OCO5)cc3)CC2)CC1`, the figures for the Ki in experiment [1] and in experiment [2] were 1 nM and 442 nM, respectively.

As for `Cc1cccc(C)c1C(=O)N1CCC(N2CCN(Cc3ccc(Cc4ccc5c(c4)OCO5)cc3)CC2)CC1`, the Ki is 497 nM in experiment [1] and 352 nM in experiment [2].

The compound `Cc1cccc(C)c1C(=O)N1CCC(N2CCN([C@@H](C)c3ccc(S(=O)(=O)c4ccc5c(c4)OCO5)cc3)[C@H](C)C2)CC1` yielded an IC50 in experiment [3] of 440 nM. Further, the affinity in experiment [1], expressed as Ki, was 0.8 nM.

As to `Cc1cccc(N)c1C(=O)N1CCC(N2CCN([C@@H](C)c3ccc(S(=O)(=O)c4ccc5c(c4)OCO5)cc3)[C@@H](C)C2)CC1`, the Ki in experiment [1] was 100 nM; in experiment [4] it was 31 nM.

Take `Cc1cccc(C)c1C(=O)N1CCC(N2CCN([C@@H](C)c3ccc(Cc4ccc5c(c4)OCO5)cc3)[C@@H](C)C2)CC1`: the IC50 in experiment [5] stood at 8 nM. The Ki in experiment [1] was 760 nM; in experiment [2] it was 18 nM.

As for `C[C@H]1CN(C2CCN(C(=O)c3c(F)cccc3F)CC2)CCN1[C@@H](C)c1ccc(S(=O)(=O)c2ccc3c(c2)OCO3)cc1`, the Ki in experiment [1] is 352 nM; in experiment [2], 230 nM.

In the case of `C[C@H]1CN(C2CCN(C(=O)c3c(Cl)cccc3Cl)CC2)CCN1[C@@H](C)c1ccc(S(=O)(=O)c2ccc3c(c2)OCO3)cc1`, the Ki was 270 nM in experiment [1] and 49 nM in experiment [2].

`Cc1cccc(C)c1C(=O)N1CCC(N2CCN(Cc3ccc(S(=O)(=O)c4ccc5c(c4)OCO5)cc3)CC2)CC1`: the Ki in experiment [1] was 31 nM; in experiment [2], more than 1300 nM.

On to `Cc1cccc(C)c1C(=O)N1CCC(N2CCN(Cc3ccc(Cc4ccc5c(c4)OCO5)cc3)[C@@H](C)C2)CC1`, for which the figures for the Ki in experiment [1] and in experiment [2] were more than 40 nM and 44 nM, respectively.

For `Cc1cccc(C)c1C(=O)N1CCC(N2CCN([C@@H](C)c3ccc(S(=O)(=O)c4ccc5c(c4)OCO5)cc3)[C@@H](C)C2)CC1`, the figures for the Ki in experiment [1] and in experiment [2] were 485 nM and 28 nM, respectively.
